Experiments:
Assay type in all cases: functional
[1] = system: Rattus norvegicus; assay: Antiinflammatory activity in Sprague-Dawley rat assessed as inhibition of carrageenan-induced paw edema at 128 mg/kg, sc administered post-challenge measured at 3 hrs post compound treatment relative to vehicle-treated control; details: route subcutaneous
[2] = system: Rattus norvegicus; assay: Antiinflammatory activity in Sprague-Dawley rat assessed as inhibition of carrageenan-induced paw edema at 128 mg/kg, sc administered post-challenge measured at 5 hrs post compound treatment relative to vehicle-treated control; details: route subcutaneous
[3] = system: Mus musculus; assay: Analgesic activity in Swiss albino mouse assessed as inhibition of phenyl-p-benzoquinone-induced writhing at 128 mg/kg, sc administered 30 mins prior challenge relative to vehicle-treated control; details: route subcutaneous
Outline: (§1)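 Male Swiss albino mice, 18–22 g, five per group. Compound suspended in physiological saline with Tween 80 and given sc. At 30 min, 0.03% phenyl-p-benzoquinone given ip at 0.1 mL/10 g body weight. Total writhes per animal counted against a vehicle-treated control group. % change = (treated writhes/control writhes) × 100 − 100.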

[4] = system: Rattus norvegicus; assay: Antiinflammatory activity in Sprague-Dawley rat assessed as inhibition of carrageenan-induced paw edema at 64 mg/kg, […] measured at 3 hrs post compound treatment relative to vehicle-treated control; details: sc, route subcutaneous
[5] = system: Rattus norvegicus; assay: Antiinflammatory activity in Sprague-Dawley rat assessed as inhibition of carrageenan-induced paw edema at 64 mg/kg, sc administered post-challenge measured at 5 hrs post compound treatment relative to vehicle-treated control; details: route subcutaneous
[6] = system: Rattus norvegicus; assay: Antiinflammatory activity in Sprague-Dawley rat assessed as inhibition of carrageenan-induced paw edema at 120 mg/kg, sc administered post-challenge measured at 5 hrs post compound treatment relative to vehicle-treated control; details: route subcutaneous
[7] = system: Rattus norvegicus; assay: Antiinflammatory activity in Sprague-Dawley rat assessed as inhibition of carrageenan-induced paw edema at 120 mg/kg, […] measured at 3 hrs post compound treatment relative to vehicle-treated control; details: sc, route subcutaneous
[8] = system: Mus musculus; assay: Analgesic activity in Swiss albino mouse assessed as inhibition of phenyl-p-benzoquinone-induced writhing at 11.8 mg/kg, sc administered 30 mins prior challenge relative to vehicle-treated control; details: route subcutaneous; outline: as §1
[9] = system: Mus musculus; assay: Analgesic activity in Swiss albino mouse assessed as inhibition of phenyl-p-benzoquinone-induced writhing at 120 mg/kg, sc administered 30 mins prior challenge relative to vehicle-treated control; details: route subcutaneous; outline: as §1
[10] = system: Rattus norvegicus; assay: Antiinflammatory activity in Sprague-Dawley rat assessed as inhibition of carrageenan-induced paw edema at 100 mg/kg, sc administered post-challenge measured at 5 hrs post compound treatment relative to vehicle-treated control; details: route subcutaneous
[11] = system: Rattus norvegicus; assay: Antiinflammatory activity in Sprague-Dawley rat assessed as inhibition of carrageenan-induced paw edema at 100 mg/kg, […] measured at 3 hrs post compound treatment relative to vehicle-treated control; details: sc, route subcutaneous
[12] = system: Mus musculus; assay: Analgesic activity in Swiss albino mouse assessed as inhibition of phenyl-p-benzoquinone-induced writhing at 50 mg/kg, sc administered 30 mins prior challenge relative to vehicle-treated control; details: route subcutaneous; outline: as §1
[13] = system: Rattus norvegicus; assay: Antiinflammatory activity in Sprague-Dawley rat assessed as inhibition of carrageenan-induced paw edema at 12 mg/kg, sc administered post-challenge measured at 3 hrs post compound treatment relative to vehicle-treated control; details: route subcutaneous
[14] = system: Rattus norvegicus; assay: Antiinflammatory activity in Sprague-Dawley rat assessed as inhibition of carrageenan-induced paw edema at 12 mg/kg, sc administered post-challenge measured at 5 hrs post compound treatment relative to vehicle-treated control; details: route subcutaneous
[15] = system: Mus musculus; assay: Analgesic activity in Swiss albino mouse assessed as inhibition of phenyl-p-benzoquinone-induced writhing at 56 mg/kg, sc administered 30 mins prior challenge relative to vehicle-treated control; details: route subcutaneous; outline: as §1

Compound `O=C(NNC(=O)c1ccncc1)c1ccccc1` has an inhibition in vivo at 128 mg/kg [1] of 17%, an inhibition in vivo at 128 mg/kg [2] of 0% and an inhibition in vivo at 128 mg/kg [3] of 38.3%.
Work on `O=C(NN1CCOCC1)c1cccnc1` yielded an inhibition in vivo at 128 mg/kg [1] of 50%, an inhibition in vivo at 128 mg/kg [2] of 17% and an inhibition in vivo at 128 mg/kg [3] of 6.7%.
Work on `CN(C)NC(=O)c1cccnc1` yielded an inhibition in vivo at 64 mg/kg [4] of 0%, an inhibition in vivo at 64 mg/kg [5] of 0% and an inhibition in vivo at 128 mg/kg [3] of 45%.
`O=C(NN1CCc2ccccc2C1)c1ccncc1` gave an inhibition in vivo at 128 mg/kg [1] of 17%, an inhibition in vivo at 128 mg/kg [2] of 17% and an inhibition in vivo at 128 mg/kg [3] of 79%.
`CC(=O)N(NC(=O)c1ccncc1)C(C)=O` showed an inhibition in vivo at 128 mg/kg [1] of 50%, an inhibition in vivo at 128 mg/kg [2] of 17% and an inhibition in vivo at 128 mg/kg [3] of 32%.
`O=C(NNc1ccccn1)c1ccccn1` showed an inhibition in vivo at 120 mg/kg [6] of 100%, an inhibition in vivo at 120 mg/kg [7] of 100% and an inhibition in vivo at 11.8 mg/kg [8] of 50%.
Compound `O=C(NNc1ccccn1)c1ccncc1` has an inhibition in vivo at 120 mg/kg [9] of 0%, an inhibition in vivo at 100 mg/kg [10] of 100% and an inhibition in vivo at 100 mg/kg [11] of 83%.
For `O=C(NN(C(=O)c1ccncc1)c1ccccc1)c1ccncc1`, the inhibition in vivo at 120 mg/kg [9] was 84%, the inhibition in vivo at 100 mg/kg [10] was 34% and the inhibition in vivo at 100 mg/kg [11] was 34%.
For `CC(=O)Oc1ccccc1C(=O)O` [ASPIRIN], the inhibition in vivo at 50 mg/kg [12] was 50%.
In the case of `COc1ccc2c(c1)c(CC(=O)O)c(C)n2C(=O)c1ccc(Cl)cc1` [INDOMETHACIN], the inhibition in vivo at 12 mg/kg [13] is reported as 17% and the inhibition in vivo at 12 mg/kg [14] is reported as 83%.
Work on `CCC(=O)O[C@](Cc1ccccc1)(c1ccccc1)[C@H](C)CN(C)C` [PROPOXYPHENE] yielded an inhibition in vivo at 56 mg/kg [15] of 50%.

— ChEMBL document CHEMBL3243979, “Syntheses of N-substituted 2(3,4)-pyridylcarboxylic acid hydrazides with analgesic and antiinflammatory activity” (1979)
